ChEMBL document CHEMBL2029265, “2-(Pyrrolidin-1-yl)ethyl-3,4-dihydroisoquinolin-1(2H)-one derivatives as potent and selective histamine-3 receptor antagonists” (J Med Chem, 2012)
pIC50, pKi: −log10 of the molar value. Active and inactive are the calls of the source. No cut-off for these calls is given here.

What was measured:
Histamine H1 receptor = Histamine H1 receptor (Homo sapiens, UniProt P35367); test: Binding affinity to H1 receptor
[1] = molecular target: 5-hydroxytryptamine receptor 2B (Homo sapiens, UniProt P41595); test: Binding affinity to 5-HT2B receptor
5-hydroxytryptamine receptor 2B, sequence (P41595 whole entry): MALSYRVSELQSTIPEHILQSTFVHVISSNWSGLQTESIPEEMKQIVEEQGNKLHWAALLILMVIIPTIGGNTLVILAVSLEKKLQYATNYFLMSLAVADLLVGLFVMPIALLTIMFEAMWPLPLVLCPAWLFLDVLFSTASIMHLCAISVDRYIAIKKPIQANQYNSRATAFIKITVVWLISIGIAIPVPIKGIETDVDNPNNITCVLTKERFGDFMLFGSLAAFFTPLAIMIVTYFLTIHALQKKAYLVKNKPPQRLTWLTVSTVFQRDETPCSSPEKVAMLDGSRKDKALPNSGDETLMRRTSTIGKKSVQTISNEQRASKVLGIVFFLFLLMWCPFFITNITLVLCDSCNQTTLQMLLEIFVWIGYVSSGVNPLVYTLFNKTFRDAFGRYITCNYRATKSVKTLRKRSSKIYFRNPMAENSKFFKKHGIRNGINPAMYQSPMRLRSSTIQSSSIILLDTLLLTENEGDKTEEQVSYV

[2] = molecular target: Voltage-gated inwardly rectifying potassium channel KCNH2 (Homo sapiens, UniProt Q12809); test: Inhibition of human ERG by IonWorks assay
Voltage-gated inwardly rectifying potassium channel KCNH2, sequence (Q12809 whole entry): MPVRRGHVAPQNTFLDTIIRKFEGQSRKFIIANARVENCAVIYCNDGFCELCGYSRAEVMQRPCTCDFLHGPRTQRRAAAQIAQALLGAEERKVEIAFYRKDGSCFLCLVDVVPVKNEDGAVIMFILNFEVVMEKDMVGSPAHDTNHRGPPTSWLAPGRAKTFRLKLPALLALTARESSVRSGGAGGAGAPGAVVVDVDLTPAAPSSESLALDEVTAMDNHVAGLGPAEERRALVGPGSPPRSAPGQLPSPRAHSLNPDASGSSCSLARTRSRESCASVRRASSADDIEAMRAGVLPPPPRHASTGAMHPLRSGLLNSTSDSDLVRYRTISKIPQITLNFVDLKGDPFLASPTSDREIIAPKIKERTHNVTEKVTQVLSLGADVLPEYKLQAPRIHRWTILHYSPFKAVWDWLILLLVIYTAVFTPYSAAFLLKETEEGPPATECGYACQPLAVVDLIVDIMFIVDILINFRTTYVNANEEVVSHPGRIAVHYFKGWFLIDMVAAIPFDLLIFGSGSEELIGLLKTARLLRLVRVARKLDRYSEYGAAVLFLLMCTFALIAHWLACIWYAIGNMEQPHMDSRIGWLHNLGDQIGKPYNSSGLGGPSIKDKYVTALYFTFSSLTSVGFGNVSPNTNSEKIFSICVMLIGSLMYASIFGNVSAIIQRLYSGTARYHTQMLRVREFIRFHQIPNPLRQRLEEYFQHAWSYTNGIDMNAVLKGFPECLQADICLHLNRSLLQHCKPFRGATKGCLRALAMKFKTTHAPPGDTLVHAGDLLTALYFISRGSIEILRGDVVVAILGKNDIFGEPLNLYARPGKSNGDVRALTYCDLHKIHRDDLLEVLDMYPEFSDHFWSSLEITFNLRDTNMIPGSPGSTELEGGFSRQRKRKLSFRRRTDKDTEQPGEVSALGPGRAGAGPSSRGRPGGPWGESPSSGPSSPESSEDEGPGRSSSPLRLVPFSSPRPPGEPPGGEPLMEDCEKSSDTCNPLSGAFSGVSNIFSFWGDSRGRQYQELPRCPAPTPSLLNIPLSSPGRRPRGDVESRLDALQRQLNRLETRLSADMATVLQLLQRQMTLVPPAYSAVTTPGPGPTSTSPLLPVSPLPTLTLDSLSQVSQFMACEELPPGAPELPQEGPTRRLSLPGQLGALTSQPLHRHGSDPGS

Histamine H2 receptor = Histamine H2 receptor (Homo sapiens, UniProt P25021); test: Binding affinity to H2 receptor
D(2) dopamine receptor = D(2) dopamine receptor (Homo sapiens, UniProt P14416); test: Binding affinity to D2 receptor
D(2) dopamine receptor, sequence (P14416 whole entry): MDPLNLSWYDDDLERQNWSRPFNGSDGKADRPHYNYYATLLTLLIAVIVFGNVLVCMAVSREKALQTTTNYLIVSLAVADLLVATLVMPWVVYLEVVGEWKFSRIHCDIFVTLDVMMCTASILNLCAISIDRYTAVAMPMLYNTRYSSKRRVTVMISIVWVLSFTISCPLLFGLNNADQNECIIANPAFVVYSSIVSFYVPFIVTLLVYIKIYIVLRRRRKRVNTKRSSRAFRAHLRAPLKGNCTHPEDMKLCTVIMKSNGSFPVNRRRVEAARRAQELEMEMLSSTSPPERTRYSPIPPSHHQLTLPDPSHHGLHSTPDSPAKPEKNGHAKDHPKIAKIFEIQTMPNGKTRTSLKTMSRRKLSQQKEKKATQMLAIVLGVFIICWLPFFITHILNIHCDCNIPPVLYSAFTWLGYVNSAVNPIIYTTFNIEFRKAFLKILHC

[3] = molecular target: Sodium-dependent serotonin transporter (Homo sapiens, UniProt P31645); test: Binding affinity to 5-HT transporter
Sodium-dependent serotonin transporter, sequence (P31645 whole entry): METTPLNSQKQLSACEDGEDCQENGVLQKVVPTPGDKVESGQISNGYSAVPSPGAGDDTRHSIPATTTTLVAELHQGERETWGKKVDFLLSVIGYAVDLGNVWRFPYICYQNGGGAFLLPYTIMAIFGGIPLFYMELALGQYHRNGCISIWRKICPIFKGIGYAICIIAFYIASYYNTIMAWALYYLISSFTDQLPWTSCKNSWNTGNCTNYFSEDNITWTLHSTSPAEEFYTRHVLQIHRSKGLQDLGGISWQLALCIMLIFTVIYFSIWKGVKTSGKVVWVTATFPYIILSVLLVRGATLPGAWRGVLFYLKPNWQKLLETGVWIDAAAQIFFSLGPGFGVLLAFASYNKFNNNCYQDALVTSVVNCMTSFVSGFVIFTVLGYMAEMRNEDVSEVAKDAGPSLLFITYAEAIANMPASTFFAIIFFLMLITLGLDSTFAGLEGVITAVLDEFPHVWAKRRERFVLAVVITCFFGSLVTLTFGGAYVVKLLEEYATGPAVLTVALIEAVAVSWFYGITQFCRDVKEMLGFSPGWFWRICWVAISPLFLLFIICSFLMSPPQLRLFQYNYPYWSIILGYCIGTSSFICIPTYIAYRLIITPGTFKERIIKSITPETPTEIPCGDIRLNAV

[4] = molecular target: Sodium-dependent dopamine transporter (Homo sapiens, UniProt Q01959); test: Binding affinity to DAT
Histamine H3 receptor [5] = molecular target: T1, Histamine H3 receptor (Homo sapiens, UniProt Q9Y5N1); test: Displacement of [3H]-(R)-alpha-methylhistamine from human H3 receptor expressed in HEK293T cells after 120 mins by scintillation counting; assay type: cell-based, HEK-293T
[6] = molecular target: T2, Alpha-2A adrenergic receptor (Homo sapiens, UniProt P08913); test: Binding affinity to alpha-2A receptor
T2 sequence (P08913 whole entry): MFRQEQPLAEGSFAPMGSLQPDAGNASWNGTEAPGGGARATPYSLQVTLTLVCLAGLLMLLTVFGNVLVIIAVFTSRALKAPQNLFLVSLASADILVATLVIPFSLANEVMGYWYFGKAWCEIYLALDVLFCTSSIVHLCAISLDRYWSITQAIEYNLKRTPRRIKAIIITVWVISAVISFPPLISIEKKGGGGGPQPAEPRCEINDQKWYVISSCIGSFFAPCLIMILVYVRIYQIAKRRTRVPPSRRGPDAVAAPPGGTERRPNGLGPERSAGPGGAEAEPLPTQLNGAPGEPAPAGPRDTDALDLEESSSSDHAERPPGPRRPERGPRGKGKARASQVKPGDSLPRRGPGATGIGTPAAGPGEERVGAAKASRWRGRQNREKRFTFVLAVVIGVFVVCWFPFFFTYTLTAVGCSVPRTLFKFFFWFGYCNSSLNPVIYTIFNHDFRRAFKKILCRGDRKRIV

[7] = molecular target: T3, 5-hydroxytryptamine receptor 1A (Homo sapiens, UniProt P08908); test: Binding affinity to 5-HT1A receptor
T3 sequence (P08908 whole entry): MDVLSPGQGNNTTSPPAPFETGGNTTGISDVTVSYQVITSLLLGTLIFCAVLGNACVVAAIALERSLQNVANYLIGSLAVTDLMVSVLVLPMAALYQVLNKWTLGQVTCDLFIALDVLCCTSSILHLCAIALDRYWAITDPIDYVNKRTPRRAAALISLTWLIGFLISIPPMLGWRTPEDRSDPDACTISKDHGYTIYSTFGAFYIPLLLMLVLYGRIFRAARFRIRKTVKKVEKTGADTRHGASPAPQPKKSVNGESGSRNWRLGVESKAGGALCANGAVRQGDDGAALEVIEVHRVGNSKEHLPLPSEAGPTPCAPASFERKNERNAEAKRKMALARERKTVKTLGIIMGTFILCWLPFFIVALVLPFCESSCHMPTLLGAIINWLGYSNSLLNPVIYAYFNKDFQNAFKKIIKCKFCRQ

[8] = molecular target: 5-hydroxytryptamine receptor 6 (Homo sapiens, UniProt P50406); test: Binding affinity to 5-HT6 receptor
Histamine H3 receptor [9] = molecular target: Histamine H3 receptor (Rattus norvegicus, UniProt Q9QYN8); test: Displacement of [3H]-(R)-alpha-methylhistamine from rat H3 receptor expressed in HEK293T cells after 120 mins by scintillation counting; assay type: cell-based, HEK-293T
Histamine H3 receptor (Rattus norvegicus, UniProt Q9QYN8), sequence (Q9QYN8 whole entry): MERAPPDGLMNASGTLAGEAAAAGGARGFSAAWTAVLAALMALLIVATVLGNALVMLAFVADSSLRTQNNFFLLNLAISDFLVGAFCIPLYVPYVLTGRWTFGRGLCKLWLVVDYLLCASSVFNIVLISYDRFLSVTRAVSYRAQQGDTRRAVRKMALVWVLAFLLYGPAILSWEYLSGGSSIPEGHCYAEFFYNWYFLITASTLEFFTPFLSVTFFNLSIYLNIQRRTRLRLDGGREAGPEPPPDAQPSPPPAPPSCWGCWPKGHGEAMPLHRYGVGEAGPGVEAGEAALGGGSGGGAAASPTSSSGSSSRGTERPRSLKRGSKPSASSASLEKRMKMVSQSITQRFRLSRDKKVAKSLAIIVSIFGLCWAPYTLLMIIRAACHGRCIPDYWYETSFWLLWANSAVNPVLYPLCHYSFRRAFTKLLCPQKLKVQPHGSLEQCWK

hERG (KCNH2) = hERG (KCNH2) (Homo sapiens, UniProt Q12809); test: Inhibition of human ERG at 10 uM by IonWorks assay
hERG (KCNH2), sequence (Q12809 whole entry): as the sequence (Q12809 whole entry) above

Histamine H3 receptor [10] = molecular target: T1, Histamine H3 receptor; test: Inverse agonist activity at human H3 receptor expressed in HEK293T cells assessed as inhibition of {35S]GTPgamma binding relative to basal level; assay type: cell-based; conditions: HEK-293T, concentration not given here
Summary of the method: (§1)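 Basal [35S]GTPγS binding was measured in membranes from HEK cells expressing human H3 receptor, across a range of concentrations. EC50 and maximal inhibition relative to basal binding were derived.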

Rattus norvegicus = test: Inhibition of (R)-alpha-methylhistamine-induced water consumption in rat dispogenia model at 3 to 10 mg/kg, ip administered 30 mins prior (R)-alpha-methylhistamine challenge measured over 1 hr; assay type: functional, organism-based
Summary of the method: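 Rat dipsogenia model: test article was given ip at 3 or 10 mg/kg 30 min before the H3 agonist (R)-α-methylhistamine. Water consumed during the 1 h after agonist dosing was recorded and compared with vehicle and agonist-alone groups (p < 0.05).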

Histamine H3 receptor [11] = molecular target: T1, Histamine H3 receptor; test: Inverse agonist activity at human H3 receptor expressed in HEK293T cells assessed as inhibition of {35S]GTPgamma binding; assay type: cell-based; conditions: HEK-293T; summary of the method: as §1

Histamine H1 receptor, sequence (P35367 whole entry): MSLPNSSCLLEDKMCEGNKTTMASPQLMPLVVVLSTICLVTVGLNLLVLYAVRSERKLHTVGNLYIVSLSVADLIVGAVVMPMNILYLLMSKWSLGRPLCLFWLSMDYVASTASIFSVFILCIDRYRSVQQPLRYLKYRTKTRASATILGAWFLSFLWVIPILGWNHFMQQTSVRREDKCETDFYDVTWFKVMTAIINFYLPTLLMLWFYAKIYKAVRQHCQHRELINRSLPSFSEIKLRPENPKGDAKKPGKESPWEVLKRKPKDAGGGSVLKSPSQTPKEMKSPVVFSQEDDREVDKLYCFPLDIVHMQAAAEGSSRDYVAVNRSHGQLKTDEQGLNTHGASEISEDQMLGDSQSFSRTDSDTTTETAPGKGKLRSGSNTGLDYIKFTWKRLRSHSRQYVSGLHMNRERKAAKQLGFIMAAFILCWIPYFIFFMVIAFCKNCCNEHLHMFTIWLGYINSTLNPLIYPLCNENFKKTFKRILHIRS

Q: What does the source list for `C[C@H]1CCCN1C(=O)c1ccc(-c2ccc3c(c2)CCN(CCN2CCCC2)C3=O)cc1`?
A: pKi (Histamine H1 receptor): 5.15; pKi [1]: < 5.00; pIC50 [2]: 4.92; pKi (Histamine H2 receptor): < 5.00; pKi (D(2) dopamine receptor): < 5.00; pKi [3]: 6.41; pKi [4]: < 5.00; pKi (Histamine H3 receptor [5]): 8.77; pKi [6]: < 5.52; pKi [7]: 5.04; pKi [8]: < 5.00

Q: `N#Cc1ccc(-c2ccc3c(c2)CCN(CCN2CCCC2)C3=O)cc1` was tested. Which pKi (Histamine H3 receptor [9]) did it give?
A: 7.60

Q: And the pKi (Histamine H3 receptor [5])?
A: 8.41

Q: With `N#Cc1ccc(-c2ccc3c(c2)CCN(CCCN2CCCC2)C3=O)cc1` as the molecule, how does the pKi (Histamine H3 receptor [9]) read?
A: 6.57

Q: And the pKi (Histamine H3 receptor [5])?
A: 8.16

Q: What does the source list for `NC(=O)c1ccc(-c2ccc3c(c2)CCN(CCN2CCCC2)C3=O)cc1`?
A: inhibition at 10 µM (hERG (KCNH2)): 14%; pKi (Histamine H3 receptor [5]): 8.22

Q: With `C[C@@H]1CCCN1CCN1CCc2cc(-c3ccc(C(=O)N4CCCC4)cc3)ccc2C1=O` as the molecule, how does the pKi (Histamine H1 receptor) read?
A: 5.06

Q: What about the pKi [1] of the same molecule?
A: < 5.00

Q: What about the pKi (Histamine H2 receptor) of the same molecule?
A: < 5.00

Q: And the pKi (D(2) dopamine receptor)?
A: < 5.00

Q: And the pKi [3]?
A: 6.09

Q: What about the pKi [4] of the same molecule?
A: < 5.00

Q: What about the pKi (Histamine H3 receptor [5]) of the same molecule?
A: 9.70

Q: And the pKi [6]?
A: < 5.52

Q: And the pKi [7]?
A: 4.91

Q: What about the pKi [8] of the same molecule?
A: < 5.00

Q: With `C[C@H]1CCCN1CCN1CCc2cc(-c3ccc(F)cc3)ccc2C1=O` as the molecule, how does the pKi (Histamine H3 receptor [9]) read?
A: 6.96

Q: And the pKi (Histamine H3 receptor [5])?
A: 7.90

Q: `CC(C)NC(=O)c1ccc(-c2ccc3c(c2)CCN(CCN2CCCC2)C3=O)cc1` was tested. Which pKi (Histamine H3 receptor [5]) did it give?
A: 8.72

Q: `O=C1c2ccc(-c3ccc(F)cc3)cc2CCN1CCN1CCCCC1` was tested. Which pKi (Histamine H3 receptor [5]) did it give?
A: 8.11

Q: How did the pKi (Histamine H3 receptor [9]) turn out when `O=C1c2ccc(-c3ccc(F)cc3)cc2CCN1CCN1CCCC1` was run?
A: 7.07

Q: And the pKi (Histamine H3 receptor [5])?
A: 7.96

Q: `O=C1c2ccc(-c3ccc(OC(F)(F)F)cc3)cc2CCN1CCN1CCCC1` was tested. Which pKi (Histamine H3 receptor [9]) did it give?
A: 6.75

Q: What about the pKi (Histamine H3 receptor [5]) of the same molecule?
A: 7.83

Q: For `CN(C)C(=O)c1ccc(-c2ccc3c(c2)CCN(CCN2CCCC2)C3=O)cc1`, which inhibition (Histamine H3 receptor [10]) is on record?
A: 65%

Q: What about the inhibition (Rattus norvegicus) of the same molecule?
A: Active

Q: What about the Activity (Histamine H3 receptor [11]) of the same molecule?
A: Dose-dependent effect

Q: What does the source list for `C[C@@H]1CCCN1CCN1CCc2cc(Oc3ccc(C#N)nc3)ccc2C1=O`?
A: inhibition at 10 µM (hERG (KCNH2)): 99%; pKi (Histamine H3 receptor [5]): 9.52

Q: `O=C1c2ccc(-c3cccc(C(F)(F)F)c3)cc2CCN1CCN1CCCC1` was tested. Which pKi (Histamine H3 receptor [9]) did it give?
A: 6.74

Q: And the pKi (Histamine H3 receptor [5])?
A: 8.19

Q: `C[C@@H]1CCCN1CCN1CCc2cc(-c3ccc(C#N)cc3)ccc2C1=O` was tested. Which pIC50 [2] did it give?
A: 6.85

Q: And the pKi (Histamine H3 receptor [9])?
A: 8.24

Q: How did the pIC50 [2] turn out when `O=C(c1ccc(-c2ccc3c(c2)CCN(CCN2CCCC2)C3=O)c(F)c1)N1CCCC1` was run?
A: 4.95

Q: What about the pKi (Histamine H3 receptor [5]) of the same molecule?
A: 8.49

Q: For `C[C@@H]1CCCN1CCN1CCc2cc(Oc3ccc(C#N)cc3)ccc2C1=O`, which inhibition at 10 µM (hERG (KCNH2)) is on record?
A: 95%

Q: And the pKi (Histamine H3 receptor [5])?
A: 9.22

Q: `O=C(NC1CCCC1)c1ccc(-c2ccc3c(c2)CCN(CCN2CCCC2)C3=O)cc1` was tested. Which pKi (Histamine H1 receptor) did it give?
A: 5.02

Q: And the pKi [1]?
A: < 5.00

Q: And the pIC50 [2]?
A: 5.09

Q: And the pKi (Histamine H2 receptor)?
A: < 5.00

Q: What about the pKi (D(2) dopamine receptor) of the same molecule?
A: < 5.00

Q: And the pKi [3]?
A: 6.77

Q: And the pKi [4]?
A: < 5.00

Q: And the pKi (Histamine H3 receptor [5])?
A: 8.72

Q: What about the pKi [6] of the same molecule?
A: < 5.52

Q: And the pKi [7]?
A: 5.06

Q: And the pKi [8]?
A: < 5.00

Q: What does the source list for `C[C@@H]1CCCN1CCN1CCc2ccc(-c3ccc(C#N)cc3)cc2C1=O`?
A: inhibition at 10 µM (hERG (KCNH2)): 98%; pKi (Histamine H3 receptor [5]): 8.62

Q: With `C[C@@H]1CCCN1CCN1CCc2c(cccc2-c2ccc(C#N)cc2)C1=O` as the molecule, how does the inhibition at 10 µM (hERG (KCNH2)) read?
A: 96%

Q: And the pKi (Histamine H3 receptor [5])?
A: 7.66

Q: How did the pIC50 [2] turn out when `O=C(c1ccc(-c2ccc3c(c2)CCN(CCN2CCCC2)C3=O)cc1F)N1CCCC1` was run?
A: 5.06

Q: What about the pKi (Histamine H3 receptor [5]) of the same molecule?
A: 8.89

Q: `O=C1c2ccc(-c3cccc(OC(F)(F)F)c3)cc2CCN1CCN1CCCC1` was tested. Which pKi (Histamine H3 receptor [9]) did it give?
A: 6.56

Q: And the pKi (Histamine H3 receptor [5])?
A: 7.55

Q: `C[C@@H]1CCCN1CCN1CCc2cc(-c3ccc(F)cc3)ccc2C1=O` was tested. Which pIC50 [2] did it give?
A: 6.52

Q: And the pKi (Histamine H3 receptor [9])?
A: 7.64

Q: What about the pKi (Histamine H3 receptor [5]) of the same molecule?
A: 8.92

Q: How did the pKi (Histamine H3 receptor [9]) turn out when `O=C1c2ccc(-c3cc(F)cc(F)c3)cc2CCN1CCN1CCCC1` was run?
A: 6.84

Q: And the pKi (Histamine H3 receptor [5])?
A: 8.05

Q: For `O=C(c1ccc(-c2ccc3c(c2)CCN(CCN2CCCC2)C3=O)cc1)C1CC1`, which inhibition at 10 µM (hERG (KCNH2)) is on record?
A: 65%

Q: And the pKi (Histamine H3 receptor [5])?
A: 8.22
